Data published in article PMC9393037 (International Journal of Nanomedicine, 2022).

What was measured:
[1] = In vitro release study; type: physicochemical; details: PBS pH = 7.4 and pH = 5, 1% SDS, 37 ℃
Outline: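 Test compound-loaded micelles or free test compound were placed in a pre-soaked dialysis bag (MWCO 500) immersed in PBS containing 1% (w/v) SDS at pH 7.4 or pH 5. Bags were shaken at 200 rpm at 37 ℃. Outside medium was sampled at 0.5, 1, 2, 4, 6, 8, 12, 24 and 48 h and replaced with fresh PBS. Cumulative release was tracked.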

[2] = Tissue distribution and targeting evaluation after i.v. administration to mice; type: in vivo, ICR mice; details: for Cmax: male, ICR, mouse, iv, 2.8 mg/kg
Outline: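 Male ICR mice (6-8 weeks, 27-28 g) received 2.8 mg/kg i.v. as free compound or micelles. Four mice were killed per time point (0.17, 0.5, 1, 2 h), and heart, liver, lung, kidney and brain were collected. Tissues were rinsed, weighed, homogenised in cold saline (1:2 w/v), centrifuged, and supernatants assayed by LC-MS/MS.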

[3] = system: MCAO mice; test: MCAO model: behavioural tests; type: in vivo, C57BL/6 mice; details: i.v. for 7 days, seventh day after the operation
Outline: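 Male C57BL/6 mice (6-8 weeks, 24-26 g), four per group, were anaesthetised with 5% chloral hydrate i.p. The right CCA/ECA/ICA were exposed, and a monofilament was placed and removed after 1 h for reperfusion; sham mice had no monofilament. Dosing was i.v. for 7 days: free compound 3 mg/kg, micelles 1 or 3 mg/kg, edaravone 3 mg/kg. A blinded investigator scored Longa on days 1 and 7.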

[4] = Pharmacokinetics after single i.v. administration to rats; type: in vivo, Sprague Dawley rats
Outline: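 Male Sprague Dawley rats (7-9 weeks, 240-260 g), six per group, were fasted overnight. Each received one tail-vein dose of 2 mg/kg as free compound (saline with 30% propylene glycol) or micelles. Jugular blood was drawn into heparinised tubes at 0.03–8 h, and plasma was separated at 4 ℃. Samples were quantified by validated LC-ESI-MS/MS, and PK parameters were calculated; mean ± SD.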

[5] = system: MCAO mice; test: MCAO model: Nissl, TUNEL and LC3 immunofluorescence staining of brain sections; type: in vivo, C57BL/6 mice; details: i.v. for 7 days
[6] = Sprague Dawley, rat, plasma, iv, 2 mg/kg

Question: With `O=C(/C=C/c1ccc(O)cc1)c1ccc(O)cc1O` [ISL, (e)-1-(2,4-dihydroxyphenyl)-3-(4-hydroxyphenyl) −2-propen-1-one] as the molecule, how does the cumulative release ([1]; in eight hours) read?
Answer: The cumulative release was about 90%.

Question: What about the cumulative release ([1]; within the first four hours) of the same molecule?
Answer: Its cumulative release is “More than 60%”.

Question: And the Cmax ([2]; brain)?
Answer: The Cmax was 21.7 ± 3.45 ng/g.

Question: And the Cmax ([2]; heart)?
Answer: Its Cmax is 69.2 ± 10.5 ng/g.

Question: And the Cmax ([2]; kidney)?
Answer: Its Cmax is 713 ± 35 ng/g.

Question: And the Cmax ([2]; liver)?
Answer: The Cmax was 574 ± 137 ng/g.

Question: What about the Cmax ([2]; lung) of the same molecule?
Answer: The Cmax was 179 ± 31.4 ng/g.

Question: And the “detectability of ISL in tissues 1 h after administration” value ([2]; mice, i.v. 2.8 mg/kg, 1 h)?
Answer: The value was “could not be detected”.

Question: And the AUC ([2]; mice, i.v. 2.8 mg/kg, Brain)?
Answer: Its AUC is 8.34 ± 0.61 ng·h/g.

Question: What about the AUC ([2]; mice, i.v. 2.8 mg/kg, Heart) of the same molecule?
Answer: The AUC was 18.66 ± 2.11 ng·h/g.

Question: What about the AUC ([2]; mice, i.v. 2.8 mg/kg, Kidney) of the same molecule?
Answer: Its AUC is 174.7 ± 9.70 ng·h/g.

Question: And the AUC ([2]; mice, i.v. 2.8 mg/kg, Liver)?
Answer: The AUC was 207.70 ± 28.50 ng·h/g.

Question: And the AUC ([2]; mice, i.v. 2.8 mg/kg, Lung)?
Answer: Its AUC is 55.24 ± 6.28 ng·h/g.

Question: And the “neurological scores (Longa scores) compared with the MCAO model group” value [3]?
Answer: The value was “significantly decreased”.

Question: What about the AUC(0-inf) [4, 6] of the same molecule?
Answer: The AUC(0-inf) was 373 ± 106 ng·h/mL.

Question: What about the AUC(0-t) [4, 6] of the same molecule?
Answer: Its AUC(0-t) is 307 ± 92.5 ng·h/mL.

Question: And the MRT last [4, 6]?
Answer: Its MRT last is 10.2 ± 1.8 min.

Question: And the clearance [4, 6]?
Answer: The clearance was 96.3 mL/min/kg.

Question: What about the “detectability of ISL in plasma over time” value ([4]; rats, single i.v. 2 mg/kg) of the same molecule?
Answer: The value was “could not be detected after 2 hours”.

Question: What about the “CL (clearance rate)” value ([4]; rats, single i.v. 2 mg/kg, plasma ISL) of the same molecule?
Answer: The value was 96.3 ± 29 mL/min/kg.

Question: What about the “Nissl staining of neurons (Nissl bodies)” value [5] of the same molecule?
Answer: The value was “not significantly different from that in the model group”.

Question: And the “number of positive cells expressing the LC3 protein” value [5]?
Answer: Its value is “less than that in the model group and more than that in the ISL-M group”.

Question: What about the “number of positive cells stained with the TUNEL” value [5] of the same molecule?
Answer: Its value is “less than that in the model group and more than that in the ISL-M group”.
